Screens (PubChem BioAssay)
The list is not random: actives were taken first. Their share in the collection is about 7.1%.
HUVEC inhibit: inhibitors of HUVEC proliferation, primary screen, cell-based, 384-well. CellTiter-Glo luminescence, 72 h; active compounds read low. viability, % at 10 µM (by protocol). 86,000 tested, 1.1% active. AID 648, 2007;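 active = viability at or below 30%; inactive = viability above 30%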;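 note: 100% = median luminescence of DMSO-only cell control wells on each plate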
Fibroblast inh: antiproliferative effect on LL 47 fibroblasts – human, LL 47 cells, CellTiter-Glo luminescence, primary screen. viability, % at 10 µM. LL 47 human lung fibroblast viability, ATP luminescence; active compounds read low. AID 719, 2007. 85,000 tested, 1.1% active;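 active = viability at or below 50% in the single dose screen; inactive = viability above 50%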;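 note: compound exposure lasted 72 h before the ATP readout; 100% = median luminescence of untreated cell-only wells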
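Test system: LL 47 human lung fibroblasts / Quantity: 1,150 cells in each well / Medium: IMEM growth medium with 15% fetal bovine serum / Incubation: 72 h compound exposure at 37 °C after overnight plating / Detection: CellTiter-Glo luminescence measuring cellular ATP / Read-out: % viability versus median cells-only luminescence / Benchmarks: cell-only wells, no compound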
bCat KO growth: primary screen for growth suppressors in beta-catenin knockout HCT116 cells (colon tumor, human). viability, % at 10 µM. AID 818, 2007. HCT116 beta-catenin knockout viability, CellTiter-Glo, 60 h; active compounds read low. 140,000 tested, 1.5% active;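 active = viability at or under a set limit, the compound median less 4 SD, cut at about 6% in these data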;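 note: 0% = Hyamine 1622 control at 20 µM and 100% = untreated cell control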
H69AR inhibit: proliferation blockers of H69AR lung cancer cells, primary screen, cell-based, human, 86K library; AID 598, 2007; 85,000 tested, 6% active; H69AR lung tumor viability, ATP luminescence, 72 h; active compounds read low; viability, % at 10 µM;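 active = viability at or below 40%; inactive = viability above 40%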;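 note: multidrug resistant small cell line overexpressing MRP-1 efflux transporter; 100% = mean luminescence of untreated control wells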
Cav3 T inh: Cav3.2 calcium influx blockers – cell-based, Fluo-4 calcium fluorescence, FDSS, MLSMR library, primary screen. Voltage-dependent T-type calcium channel subunit alpha-1H (Homo sapiens), O95180. 100,000 tested, 4% active. B-score at 10 µM. Cav3.2-expressing cells; active compounds read low. AID 449739, 2010;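 active = single-dose well whose peak fluorescence ratio is a statistical outlier from its plate by either plate-standardised score or position-corrected B-score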
HCT116 PTEN-null: growth suppression of PTEN-null HCT116, primary screen, cell-based, CellTiter-Glo. 140,000 tested, 1.2% active. HCT116 PTEN-null viability, 60 h; active compounds read low. viability, % at 10 µM;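 active = viability at or below a set limit, 4 SD under the median of all tested compounds, cut at about 3.7% in these data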;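 note: PTEN knockout HCT116 line with beta catenin targeted HCT116 as companion control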
* = called active by the depositor; · = not tested or not shown.

SMILES	HUVEC inhibit	Fibroblast inh	bCat KO growth	H69AR inhibit	Cav3 T inh	HCT116 PTEN-null
C#CCOCCOCCOCCNc1nc(N2CCN(C(=O)C([C@@H](C)CC)n3cc(C(N)COC(=O)C(F)(F)F)nn3)CC2)nc(N2CCN(C(=O)[C@H](CCCCN)n3cc(C(N)[C@H](C)CC)nn3)CC2)n1 (some centres undefined)	·	·	·	·	0.26	·
COc1ccc(NS(=O)(=O)c2cc([N+](=O)[O-])ccc2N/N=C\c2c(C)[nH]c3ccccc23)cc1	·	·	13.9	·	0.0263	3.8*
COc1ccc(S(=O)(=O)Nc2cccc(NC(C)=O)c2)cc1	84.8	100.1	90.7	77.7	-0.198	88.6
O=C(NCC1CCCO1)c1sc2cc(Cl)ccc2c1Cl (centres undefined)	·	·	99.2	·	·	94.9
COc1ccc(-c2coc3cc4oc(=O)cc(C)c4cc23)cc1F	·	·	31.6	·	-0.961	29.0
CCN1C(=O)N[C@@H](CCc2ccccc2)[C@H](C(=O)OC)[C@H]1C	·	·	·	·	0.183	·
Cc1ccc(CNC(=O)CSc2c3c(nc4ccc(Cl)cc24)CCCC3)o1	73.8	76.6	87.3	15.3*	-2.44	86.1
CC(C)CNC(=S)NC(=O)c1ccc(Cl)cc1Cl	·	·	90.6	·	·	100.1
CCn1c(CSc2nnc(-c3ccc4c(c3)OCO4)o2)nc2cc(S(=O)(=O)N(C)C)ccc21	·	·	38.5	·	2.24	38.4
O=C(C1=NNCC1c1ccc(Cl)cc1)C1CO1 (centres undefined)	·	·	2.2*	·	·	2.1*
FC(F)(F)C1=CC(c2ccc(Br)cc2)=NCCN1	94.6	106.8	61.2	95.5	-0.147	68.2
c1ccc(-c2noc(CSc3nnnn3-c3ccccc3)n2)cc1	100.6	89.7	98.1	99.2	-4.99*	102.3
CCc1cc(C(=O)COc2ccccc2F)c(O)cc1O	96.1	87.5	100.1	80.9	-8.98*	100.1
CCCn1c(SCC(=O)c2c[nH]c3ccccc23)nnc1-c1ccncc1	·	·	92.3	·	·	90.3
CC(NC(=O)Nc1ccc([N+](=O)[O-])cc1)C(c1cccs1)N1CCCC1 (centres undefined)	·	·	78.5	·	·	75.1
CC(C)Oc1ccc(C(CC(=O)NCc2ccco2)c2ccccc2)cc1 (centres undefined)	95.4	87.4	86.6	68.8	-3.94*	83.8
Cc1ccccc1-c1nnc(Cc2ccccc2)o1	·	·	98.7	·	·	95.1
CCOC(=O)Cc1nnc2c(Nc3ccc(Cl)cc3)nc3nonc3n12	38.1	70.6	32.7	14.1*	0.28	26.4
CCC(=O)N1CCc2cc(S(=O)(=O)NC(C(=O)NC3CCCc4ccccc43)C(C)C)ccc21 (centres undefined)	·	·	95.8	·	·	85.5
CSc1ccccc1NC(=O)COc1ccc(Cl)cc1Cl	·	·	68.2	·	·	79.5
O=C(Nc1ccc2c(c1)CCC2)C1CCN(c2c3c(nc4ncnn24)CCC3)CC1	76.7	78.0	33.9	31.7*	2.82*	52.2
Cc1nn2c(N3CCN(C(=O)c4ccco4)CC3)cc(C(C)(C)C)nc2c1-c1ccccc1	72.5	87.4	3.8*	99.6	-6.69*	7.0
COc1ccc(-c2csc3nc(-c4ccc(C)cc4)oc(=O)c23)cc1OC	·	·	1.7*	·	·	1.8*
Cc1ccc([N+](=O)[O-])cc1NC(=O)CCSc1ccc(Cl)cc1	·	·	87.3	·	-3.39	76.9
Cn1c(NCc2cccs2)nc2ccccc21	82.1	94.0	82.7	92.9	0.508	97.0
COc1ccc(NC(=O)c2cnc(C)cn2)c2ncccc12	26.9*	49.4*	10.9	2.8*	0.382	11.3
CCOC(=O)c1cccc(NC(=O)CSc2nc3ccccc3c(=O)n2CC)c1	70.2	79.3	81.0	40.0*	0.647	79.8
CC1CCCN(c2oc(-c3cccc4ccccc34)nc2C#N)C1 (centres undefined)	96.0	47.1*	89.2	95.0	-0.948	95.0
CC(=O)NC(Cc1c[nH]c2ccccc12)C(=O)OCC(=O)Nc1ccc2c(c1)OCO2 (centres undefined)	82.8	93.3	83.2	12.6*	-0.666	86.3
Cc1cccc(C)c1NC(=O)CSCC(=O)c1ccc(O)c(O)c1	63.4	78.8	31.6	18.3*	0.569	53.0
